Screens deposited in PubChem by The Scripps Research Institute Molecular Screening Center.
The list is not random: actives were taken first. Their share in the collection is about 2.7%.
OX1R antag-1: antagonists of human orexin 1 receptor; O43613; CHO/OX1R cells, Fluo-8 calcium fluorescence, orexin A; AID 434989; 0.43% of 330,000 active; inhibition, % at 5 µM;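 active means inhibition above its plate's threshold, mean inhibition of all tested compounds on the plate plus 3 SD, cut at about 37% in these data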;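 further: 0% = orexin A challenge wells and 100% = SB-334867-A antagonist wells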
OXTR ag: human OXTR agonism | activation, % at 3 µM | 0.32% of 320,000 active | P30559 | CHO-OTR cells, Fluo-8 calcium fluorescence; normalized: DMSO 0%, oxytocin 100%;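 active means activation above the mean of all tested compounds plus 3 SD, cutoff set per screening run, cut at about 20% in these data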;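 further: peak over basal fluorescence ratio from a 100 s FLIPR kinetic read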
Target sequence (P30559 whole entry, looked up): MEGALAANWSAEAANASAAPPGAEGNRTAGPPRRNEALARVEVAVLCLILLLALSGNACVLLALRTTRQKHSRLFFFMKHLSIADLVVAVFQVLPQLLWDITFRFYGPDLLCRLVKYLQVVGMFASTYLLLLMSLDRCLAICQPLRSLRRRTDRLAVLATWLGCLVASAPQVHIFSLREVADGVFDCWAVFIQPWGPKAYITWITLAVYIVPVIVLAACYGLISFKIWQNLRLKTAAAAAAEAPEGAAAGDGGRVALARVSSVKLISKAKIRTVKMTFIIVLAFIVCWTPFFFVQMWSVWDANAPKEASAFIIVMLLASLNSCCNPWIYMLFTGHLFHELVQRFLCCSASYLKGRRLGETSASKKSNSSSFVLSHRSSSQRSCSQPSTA
OXTR potentiate: human OXTR potentiation | activation, % at 3 µM | CHO-OTR cells, Fluo-8 calcium fluorescence, potentiator mode; 0% = oxytocin EC15, 100% = EC100 | 0.061% of 320,000 active | P30559;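 active means activation above that plate's cutoff, the mean activation of tested compounds plus 3 SD, cut at about 6.6% in these data, passing the limit was not always enough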;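 further: 100% uses oxytocin at 75 nM as the full agonist control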
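System: human OTR in CHO cells / Also added: sub-maximal oxytocin, roughly EC15 / Control set: EC15 oxytocin low, 75 nM oxytocin high / Schedule: 6 min compound pre-incubation at room temperature, 100 s kinetic read / Compound: single-point 3.0 µM / Replication: singlicate / Technique: Fluo-8 calcium dye fluorescence / Read-out basis: % activation of max/min ratio relative to oxytocin controls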
CHO parental Ca: counter-screen for OX1R antagonists: effect in parental CHO cells | parental CHO-K1, ATP-induced calcium, Fluo-8 fluorescence | inhibition, % at 5.6 µM | 0.63% of 330,000 active | AID 463079;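 active means inhibition above that plate's mean sample inhibition plus 3 SD, cut at about 26% in these data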;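 further: 0% = ATP-challenged DMSO wells and 100% = DMSO wells without ATP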
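Assay system – parental CHO cells · Reagent – ATP stimulus · Detection – intracellular calcium via Fluo-8 no-wash fluorescent dye · Evaluation – percent inhibition of ATP-evoked calcium rise, normalized to controls · Controls – ATP wells versus no-ATP DMSO wells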
V1R ag counter: activates human V1a receptor in oxytocin agonist counter-screen; activation, % at 3 µM; 0.25% of 320,000 active; CHO-V1R cells, Fluo-8 calcium fluorescence, agonist mode; 0% DMSO, 100% 3 nM vasopressin; P37288;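 active means activation above the mean activation of all tested compounds plus 3 SD, per screening run, cut at about 20% in these data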;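 further: signal is peak over basal fluorescence ratio across a 100 second FLIPR read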
OX1R antag-2: OX1R (human) antagonism; AID 485270; 1.8% of 330,000 active; O43613; OX1R-expressing cells, FRET antagonist read-out; inhibition, % at 6.6 µM; in the data active means inhibition mostly above about 38%, no sharp cut-off; inactive means mostly below about 40%;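 further: 0% = agonist challenge alone and 100% = reference antagonist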
The depositor's hits bear a star; . = no result given.

SMILES	OX1R antag-1	OXTR ag	OXTR potentiate	CHO parental Ca	V1R ag counter	OX1R antag-2
Cc1cc(/C=C2\SC(=S)NC2=O)cc(C)c1O	-4	18	-9	3	7	46*
CCCCN1C(=O)/C(=C/C=C2/CC(C)(C)CN2C)SC1=S	46*	52*	-20	47*	66*	29
CC[C@]1(C(=O)OC)[C@H]2C(=O)N(Cc3ccccc3)C(=O)[C@H]2[C@H]2CN=C(SC)N21	-9	.	.	5	.	1
COc1ccc(CCNC(=O)CCS(=O)(=O)c2ccc3nc(C)sc3c2)cc1OC	-24	-1	1	-7	0	15
COc1ccc(CCNCc2csc3nc4ccccc4n23)cc1OC	29	6	-9	27	7	53*
Cn1c(CSCc2ccccc2)n[nH]c1=S	-6	1	-7	-1	1	2
CCCCCCN1C=CC(=C/C=C(\C#N)C(=O)OCC)C=C1	99*	177*	-16	74*	149*	18
COc1ccc(C(=O)NNC(=S)NC(=O)c2ccc(OC)cc2)cc1	23	43*	-27	12	28*	7
O=C(Cn1cnc2c(nnn2Cc2ccccc2F)c1=O)N1CCN(c2ccccc2)CC1	-11	0	-8	8	0	-1
c1ccc(-c2cc3cc4c(cc3cn2)OCO4)cc1	39	-1	-7	-20	1	72*
CC(=O)N1CCN(C(=O)COC(=O)/C=C/c2ccccc2[N+](=O)[O-])CC1	5	2	-4	1	0	37*
COc1ccc(/C=C/C(=O)c2ccc(OC)cc2OC)c(OC)c1	-16	3	-2	3	0	51*
CC1CCC2(CC1)NC(=O)N(CC(=O)NC1CCCCC1C)C2=O (stereo unspecified)	1	0	4	1	0	10
Cc1ccc(Cl)c(OCC(=O)NCC(c2cccs2)N2CCOCC2)c1 (stereo unspecified)	-26	3	-17	-19	5	17
Cn1cnnc1SCC(=O)n1c2ccccc2c2ccccc21	-17	0	-14	-23	-1	20
c1cncc(-c2nc(NCc3ccc4c(c3)OCO4)c3ccccc3n2)c1	0	-2	-8	-10	-1	33
Cc1cc(C)c2cc(C#N)c(NCCOC(=O)c3ccccc3C)nc2c1	0	2	-5	-42	1	36*
Cc1cc(S(=O)(=O)N2c3ccc(F)cc3CCC2C)ccc1-n1cnnn1 (stereo unspecified)	-13	1	-6	-5	2	6
Cc1ccc(-c2csc(N3CCC(NS(=O)(=O)c4ccc5c(c4)OCCO5)CC3)n2)cc1	51*	11	-20	55*	8	36
CN(C=[N+](C)C)c1cccc2c1C(=O)c1ccccc1C2=O	-12	0	-10	-2	0	75*
COc1ccc(OC)c(NC(=O)CCN2CCN(C/C=C/c3ccccc3)CC2)c1	-21	1	2	-16	0	6
COc1ccc(N(CC(=O)NC2CCCCCC2)S(=O)(=O)c2ccccc2)cc1Cl	-13	-1	-2	-13	0	26
CCn1c(SCc2nc(-c3ccc(OC)c(OC)c3)no2)nnc1-c1cccs1	24	2	-2	-8	2	45*
CC(=O)OCCNc1cc(Sc2nc3ccccc3[nH]2)c2nonc2c1[N+](=O)[O-]	29	-1	6	48*	-1	98*
Cc1ccccc1Nc1c([N+](=O)[O-])cncc1[N+](=O)[O-]	2	-1	6	-5	0	63*
CC(C)C(C)NC(=O)COc1ccc(S(=O)(=O)N2CCOCC2)cc1Cl (stereo unspecified)	-28	0	-8	-12	0	10
CC(C)OC(=O)NCCOC(=O)Nc1ccc(Cl)c(Cl)c1	40	13	-21	50*	5	38
O=C1NC(=Nc2ccccc2Cl)S/C1=C\c1cc([N+](=O)[O-])ccc1O	7	15	-4	14	15	72*
COc1cccc(-c2c(C(=O)N/N=C(\C)c3cccs3)nnn2-c2nonc2N)c1	-22	44*	-7	-27	60*	28
